Converted amounts (≈) assume the structure as drawn. The source made the active and inactive calls. No cut-off for these calls is given here.
Tests used:
[1] = system: Mycobacterium tuberculosis; experiment: Antimycobacterial activity against Mycobacterium tuberculosis RCMB 010126 clinical isolate after 7 days by MABA; format: functional
In short: (§1)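 Inoculum from fresh LJ culture resuspended in 7H9-S broth with casitone, glycerol and OADC, adjusted to McFarland No. 1 and diluted 1:20. Serial two-fold compound dilutions in 7H9-S; isoniazid reference. Incubated 7 days at 37°C in air, then Alamar blue added and incubated overnight. Percent inhibition = 1 − (test well/growth-control mean) × 100; MIC = lowest concentration preventing blue-to-pink change.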

[2] = system: Mycobacterium tuberculosis; experiment: Antimycobacterial activity against Mycobacterium tuberculosis RCMB 010126 clinical isolate assessed as inhibition zone after 7 days by MABA; format: functional; in short: as §1
Aspergillus fumigatus [3] = experiment: Antimicrobial activity against Aspergillus fumigatus RCMB 02568 assessed as diameter of zone inhibition at 100 ug/ml after 48 hrs by agar well diffusion assay; format: functional; settings: for zone of inhibition at 100 µg/mL: RCMB 02568, 48 h, read-out: DIZ
In short: (§2)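 Agar well diffusion on malt agar plates seeded with the fungus, using 1 cm wells. Plates were held at 4°C for 1 h for diffusion, then incubated at 28°C. Inhibition zone diameters were measured at 48 h. Amphotericin B was the positive control. Run in triplicate, with the mean zone reported.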

Candida albicans [4] = experiment: Antimicrobial activity against Candida albicans RCMB 05036 assessed as diameter of zone inhibition at 100 ug/ml after 48 hrs by agar well diffusion assay; format: functional; settings: for zone of inhibition at 100 µg/mL: RCMB 05036, 48 h, read-out: DIZ; in short: as §2
Streptococcus pneumoniae = experiment: Antimicrobial activity against Streptococcus pneumoniae RCMB 010010 assessed as diameter of zone inhibition at 100 ug/ml after 24 hrs by agar well diffusion assay; format: functional; settings: for zone of inhibition at 100 µg/mL: RCMB 010010, 24 h, read-out: DIZ
In short: (§3)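 Agar well diffusion on nutrient agar plates seeded with the bacterium, using 1 cm wells. Plates were held at 4°C for 1 h for diffusion, then incubated at 37°C. Inhibition zone diameters were measured at 24 h. Ciprofloxacin was the positive control. Run in triplicate, with the mean zone reported.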

Staphylococcus aureus = experiment: Antimicrobial activity against Staphylococcus aureus RCMB 010028 assessed as diameter of zone inhibition at 100 ug/ml after 24 hrs by agar well diffusion assay; format: functional; settings: for zone of inhibition at 100 µg/mL: RCMB 010028, 24 h, read-out: DIZ; in short: as §3
Escherichia coli = experiment: Antimicrobial activity against Escherichia coli RCMB 010052 assessed as diameter of zone inhibition at 100 ug/ml after 24 hrs by agar well diffusion assay; format: functional; in short: as §3
Pseudomonas aeruginosa = settings: RCMB 010043, 100 ug/ml
Aspergillus fumigatus [5] = experiment: Antimicrobial activity against Aspergillus fumigatus RCMB 02568 after 48 hrs by serial dilution method; format: functional; settings: RCMB 02568, 48 h
In short: (§4)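 Serial twofold dilution in microtiter plates starting from a 100 mmol stock in DMSO; final concentrations 125 down to 0.12 […]. Incubated at 28°C and read on a microplate reader after 48 h. Amphotericin B was the reference. Run in triplicate, with the average taken. MIC was the lowest concentration inhibiting growth.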

Candida albicans [6] = experiment: Antimicrobial activity against Candida albicans RCMB 05036 after 48 hrs by serial dilution method; format: functional; settings: RCMB 05036, 48 h; in short: as §4
[7] = Mycobacterium tuberculosis, RCMB 010126, 168 h

SMILES	MIC [1, 7]	inhibition zone (IZ) [2]	diameter of the inhibition zone (DIZ) (Aspergillus fumigatus [3])	diameter of the inhibition zone (DIZ) (Candida albicans [4])	diameter of the inhibition zone (DIZ) (Streptococcus pneumoniae)	diameter of the inhibition zone (DIZ) (Staphylococcus aureus)	diameter of the inhibition zone (DIZ) (Escherichia coli)	DIZ (Pseudomonas aeruginosa)	zone of inhibition at 100 µg/mL (Streptococcus pneumoniae)	zone of inhibition at 100 µg/mL (Staphylococcus aureus)	zone of inhibition at 100 µg/mL (Aspergillus fumigatus [3])	zone of inhibition at 100 µg/mL (Candida albicans [4])	zone of inhibition at 100 µg/mL (Escherichia coli; RCMB 010052, 24 h, read-out: DIZ)	MIC (Aspergillus fumigatus [5])	MIC (Candida albicans [6])	MIC [1]
NNC(=O)c1ccncc1 [ISONIAZID]	0.75 µg/mL (≈ 5.47 µM)	inactive														
COc1cc(/C=N/NC(=O)c2c[nH]c3cc(Cl)ccc3c2=O)cc(OC)c1OC	6.24 µg/mL (≈ 15 µM)	42.65 mm	inactive	inactive	inactive	inactive	inactive	inactive								
Cc1ccc(/C=N/NC(=O)c2ccc(-c3ccc(Cl)cc3)nc2C)cc1	49.9 µg/mL (≈ 137 µM)	26.35 mm	inactive	inactive	inactive	inactive	inactive	inactive								
Cc1nc(-c2cccc(Cl)c2)ccc1C(=O)N/N=C/c1ccc(Cl)cc1Cl	6.24 µg/mL (≈ 14.9 µM)	41.98 mm	inactive	inactive			inactive	inactive	19.3 mm	11.4 mm						
Cc1nc(-c2ccc(Cl)cc2)ccc1C(=O)N/N=C/c1ccc(F)cc1	6.24 µg/mL (≈ 17 µM)	40.31 mm	inactive	inactive	inactive	inactive	inactive	inactive								
O=C(N/N=C/c1ccc(F)cc1)c1c[nH]c2cc(Cl)ccc2c1=O	12.5 µg/mL (≈ 36.3 µM)	36.42 mm						inactive	16.9 mm	16.2 mm	16.8 mm	14.4 mm	12.5 mm			
C[C@@H]1[C@H](O)[C@@H](C)/C=C/C=C/C=C/C=C/C=C/C=C/C=C/[C@H](O[C@@H]2O[C@H](C)[C@@H](O)[C@H](N)[C@@H]2O)C[C@@H]2O[C@](O)(C[C@@H](O)C[C@@H](O)[C@H](O)CC[C@@H](O)C[C@@H](O)CC(=O)O[C@H]1C)C[C@H](O)[C@H]2C(=O)O [AMPHOTERICIN B]											23.7 mm	25.4 mm		1.95 µg/mL (≈ 2.11 µM)	0.98 µg/mL (≈ 1.06 µM)	
Cc1ccc(/C=N/NC(=O)c2c[nH]c3ccc(Cl)cc3c2=O)cc1		inactive				inactive	inactive	inactive	20.4 mm		10.3 mm	12.1 mm				inactive
Cc1nc(-c2ccc(Cl)cc2)ccc1C(=O)N/N=C/c1ccc(Cl)cc1	12.5 µg/mL (≈ 32.5 µM)	36.24 mm	inactive	inactive	inactive	inactive	inactive	inactive								
Cc1nc(-c2cccc(Cl)c2)ccc1C(=O)N/N=C/c1ccc(F)cc1	3.12 µg/mL (≈ 8.48 µM)	52.34 mm	inactive	inactive	inactive	inactive	inactive	inactive								

Reference: ChEMBL document CHEMBL4130356, “Design, synthesis and 2D QSAR study of novel pyridine and quinolone hydrazone derivatives as potential antimicrobial and antitubercular agents” (Eur J Med Chem, 2017)
